Results reported in ChEMBL document CHEMBL4706654, “Novel cyanothiouracil and cyanothiocytosine derivatives as concentration-dependent selective inhibitors of U87MG glioblastomas: Adenosine receptor binding and potent PDE4 inhibition” (Eur J Med Chem, 2021).
pIC50: −log10 of the molar value.

Legend:
[1] = test system: U-87 MG; assay: Antiproliferative activity against human U-87 MG cells assessed as reduction in cell viability measured after 24 to 48 hrs by MTT assay; format: functional, cell-based, U-87MG ATCC
Outline: (§1)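 Cells seeded per well 24 h before treatment: HEK293 at 5.10^4, MCF7 at 4.10^4, U87MG at 10^5. Compounds were dissolved in DMSO (less than 1%) and diluted in DMEM, then incubated 24 and 48 h. Cells were washed with D-PBS and given MTT (from a 5 mg/mL stock) for 4 h, dissolved in DMSO, read at 540 nm. % viability = sample/control absorbance ×100. At least three independent experiments.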

[2] = test system: HEK293; assay: Cytotoxicity against HEK293 cells assessed as reduction in cell viability measured after 24 to 48 hrs by MTT assay; format: cell-based; settings: Homo sapiens; outline: as §1
[3] = test system: U-87 MG; assay: Antiproliferative activity against human U-87 MG cells assessed as cell viability at 100 uM measured after 24 to 48 hrs by MTT assay relative to control; format: functional, U-87MG ATCC; settings: time 24-48 hrs, read-out: Activity; outline: as §1
[4] = test system: U-87 MG; assay: Antiproliferative activity against human U-87 MG cells assessed as cell viability at 5 uM measured after 24 to 48 hrs by MTT assay relative to control; format: functional, U-87MG ATCC; settings: time 24-48 hrs, read-out: Activity; outline: as §1
[5] = test system: U-87 MG; assay: Antiproliferative activity against human U-87 MG cells assessed as cell viability at 50 uM measured after 24 to 48 hrs by MTT assay relative to control; format: functional, U-87MG ATCC; settings: time 24-48 hrs, read-out: Activity; outline: as §1
[6] = test system: U-87 MG; assay: Antiproliferative activity against human U-87 MG cells assessed as cell viability at 10 uM measured after 24 to 48 hrs by MTT assay relative to control; format: functional, U-87MG ATCC; settings: time 24-48 hrs, read-out: Activity; outline: as §1
[7] = Cytotoxicity against HEK293 cells assessed as cell viability at 100 uM measured after 24 to 48 hrs by MTT assay relative to control; format: cell-based; settings: human, HEK293 cells, time 24-48 hrs, read-out: Activity; outline: as §1
[8] = molecular target: 3',5'-cyclic-AMP phosphodiesterase 4B (Homo sapiens, UniProt Q07343); assay: Inhibition of recombinant human PDE4B using […] as substrate measured after 90 mins by colorimetric assay
Outline: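 Recombinant human PDE4 was incubated with 0.5 μM 5′-cGMP plus 5′-nucleotidase for 90 min at 30°C. The reaction was stopped with termination buffer for 20 min at room temperature, and released phosphate was read at OD 620 nm. IC50 was determined from 6 inhibitor concentrations. Compound stocks were in DMSO (less than 1%), with at least triplicate runs, mean ± SD.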

Sequence of 3',5'-cyclic-AMP phosphodiesterase 4B (Q07343 whole entry): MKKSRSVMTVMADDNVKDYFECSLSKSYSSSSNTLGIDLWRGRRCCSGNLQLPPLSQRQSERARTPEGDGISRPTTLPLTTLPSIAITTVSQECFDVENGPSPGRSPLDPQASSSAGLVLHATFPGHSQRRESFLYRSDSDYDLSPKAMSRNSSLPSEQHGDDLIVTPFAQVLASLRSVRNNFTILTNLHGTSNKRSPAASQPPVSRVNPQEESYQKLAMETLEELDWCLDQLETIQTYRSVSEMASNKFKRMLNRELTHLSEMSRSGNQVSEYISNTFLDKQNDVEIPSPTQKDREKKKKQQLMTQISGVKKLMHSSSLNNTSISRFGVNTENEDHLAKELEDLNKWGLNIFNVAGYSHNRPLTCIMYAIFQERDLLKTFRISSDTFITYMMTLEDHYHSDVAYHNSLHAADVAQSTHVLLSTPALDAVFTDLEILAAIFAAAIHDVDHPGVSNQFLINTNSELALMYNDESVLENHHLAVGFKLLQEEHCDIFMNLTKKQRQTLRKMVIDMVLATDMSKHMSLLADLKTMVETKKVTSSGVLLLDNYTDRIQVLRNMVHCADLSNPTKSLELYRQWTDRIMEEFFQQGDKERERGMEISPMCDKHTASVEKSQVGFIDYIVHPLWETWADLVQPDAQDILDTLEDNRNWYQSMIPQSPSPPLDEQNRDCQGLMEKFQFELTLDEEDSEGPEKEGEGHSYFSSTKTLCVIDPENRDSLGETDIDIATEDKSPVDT

Row | Structure (SMILES) | pIC50 [1] | pIC50 [2] | viability at 100 µM [3] [%] | viability at 5 µM [4] [%] | viability at 50 µM [5] [%] | viability at 10 µM [6] [%] | viability at 100 µM [7] [%] | pIC50 [8]
1 | Cc1nc(-c2ccc(Cl)cc2)sc1C(=O)CSc1nc(-c2ccc(Cl)cc2)c(C#N)c(=O)[nH]1 | 4.28 | 4.12 | 12.8 | 99 | 60 | 98.4 |  | 
2 | COc1ccc(-c2nc(SCC(=O)c3sc(-c4ccc(Cl)cc4)nc3C)[nH]c(=O)c2C#N)cc1OC | 4.41 |  | 18.7 | 93.4 | 59.8 | 83.3 | > 50 | 
3 | COc1cccc(-c2nc(SCC(=O)c3sc(-c4ccc(Cl)cc4)nc3C)[nH]c(=O)c2C#N)c1 | 4.39 | 4.11 | 8.54 | 96.6 | 47.6 | 89.7 |  | 
4 | COc1ccc(-c2nc(C)c(C(=O)CSc3nc(-c4cccc(OC)c4)c(C#N)c(=O)[nH]3)s2)cc1 | 4.81 | 4.02 | 12.4 | 71.3 | 43.2 | 66.7 |  | 
5 | Cc1nc(-c2ccccc2)sc1C(=O)CSc1nc(-c2cccc(Cl)c2)c(C#N)c(=O)[nH]1 | 4.55 |  | 10 | 86.9 | 50.6 | 83.7 | > 50 | 
6 | Cc1nc(-c2ccc(Cl)cc2)sc1C(=O)CSc1nc(-c2ccc3c(c2)OCO3)c(C#N)c(=O)[nH]1 | 4.26 | 4.09 | 9.91 | 101 | 68.3 | 95 |  | 
7 | COc1ccc(-c2nc(SCC(=O)c3sc(-c4ccc(Cl)cc4)nc3C)[nH]c(=O)c2C#N)cc1 | 4.45 |  | 16.6 | 92.1 | 46.3 | 88.3 | > 50 | 
8 | Cc1nc(-c2ccccc2)sc1C(=O)CSc1nc(-c2ccc(Cl)cc2)c(C#N)c(=O)[nH]1 | 4.36 |  | 22.5 | 90.9 | 63.4 | 85.2 | > 50 | 
9 | COc1ccc(-c2nc(C)c(C(=O)CSc3nc(-c4ccc(Cl)c(Cl)c4)c(C#N)c(=O)[nH]3)s2)cc1 | 4.16 | 4.34 | 31.1 | 101 | 78.4 | 88.6 |  | 
10 | COc1ccc(-c2nc(C)c(C(=O)CSc3nc(-c4ccc(Cl)cc4)c(C#N)c(=O)[nH]3)s2)cc1 | 4.34 | 4.20 | 2.85 | 102 | 48 | 92.7 |  | 
11 | Cc1nc(-c2ccc(Cl)cc2)sc1C(=O)CSc1nc(-c2ccc(Cl)c(Cl)c2)c(C#N)c(=O)[nH]1 | 4.08 | 4.33 | 36.5 | 101 | 93.9 | 97.1 |  | 
12 | Cc1nc(-c2ccccc2)sc1C(=O)CSc1nc(-c2ccc3c(c2)OCO3)c(C#N)c(=O)[nH]1 | 4.47 |  | 18.7 | 93.4 | 42.6 | 84.2 | > 50 | 
13 | COc1ccc(-c2nc(SCC(=O)c3sc(-c4ccccc4)nc3C)[nH]c(=O)c2C#N)cc1 | 4.32 | 4.12 | 1.08 | 97.3 | 52.1 | 90.4 |  | 
14 | Cc1nc(-c2ccc(Cl)cc2)sc1C(=O)CSc1nc(-c2ccccc2)c(C#N)c(=O)[nH]1 | 4.56 |  | 11.4 | 88.9 | 41.6 | 83.1 | > 50 | 
15 | Cc1nc(-c2ccccc2)sc1C(=O)CSc1nc(-c2ccccc2)c(C#N)c(=O)[nH]1 | 4.25 | 4.03 | 9.23 | 92.1 | 77.5 | 87.5 |  | 
16 | CC(C)Cn1c(=O)n(C)c(=O)c2[nH]cnc21 [ISOBUTYLMETHYLXANTHINE] |  |  |  |  |  |  |  | 4.84
17 | COc1ccc(-c2nc(C)c(C(=O)CSc3nc(-c4ccccc4)c(C#N)c(=O)[nH]3)s2)cc1 | 4.24 |  | 10.9 | 99 | 72.5 | 90.9 | > 50 | 
18 | COc1ccc(-c2nc(C)c(C(=O)CSc3nc(-c4ccc(OC)cc4)c(C#N)c(=O)[nH]3)s2)cc1 | 4.60 |  | 11.5 | 97 | 32.6 | 80.3 | > 50 | 
19 | Cc1nc(-c2ccccc2)sc1C(=O)CSc1nc(-c2ccc(Cl)c(Cl)c2)c(C#N)c(=O)[nH]1 | 4.19 | 4.07 | 24.4 | 98.6 | 75.3 | 92.5 |  | 
20 | COc1ccc(-c2nc(C)c(C(=O)CSc3nc(-c4ccc5c(c4)OCO5)c(C#N)c(=O)[nH]3)s2)cc1 | 4.19 |  | 22.9 | 100 | 83.2 | 88.3 | > 50 | 
21 | COc1cccc(-c2nc(SCC(=O)c3sc(-c4ccccc4)nc3C)[nH]c(=O)c2C#N)c1 | 4.22 | 4.04 | 21.8 | 99 | 80.3 | 90.2 |  | 
22 | COc1ccc(-c2nc(C)c(C(=O)CSc3nc(-c4cccc(Cl)c4)c(C#N)c(=O)[nH]3)s2)cc1 | 4.10 |  | 40.6 | 95.7 | 83.4 | 90.6 | > 50 | 
23 | Cc1nc(-c2ccc(Cl)cc2)sc1C(=O)CSc1nc(-c2cccc(Cl)c2)c(C#N)c(=O)[nH]1 | 4.40 | 4.52 | 12.5 | 80.2 | 52.6 | 95.2 |  | 
